# Measurements collected from several papers.
# Protocols differ between the studies behind these lines.
# MAPK14: Mitogen-activated protein kinase 14 (MAPK14, Homo sapiens, UniProt Q16539)
# MAPK14 T106M: Mitogen-activated protein kinase 14 (MAPK14, Homo sapiens, UniProt Q16539, T106M)
SMILES,target,test,conditions,endpoint,result
CC(C)(O)c1cncc(-c2nc3ccc(F)cc3n2C2CC2)c1,MAPK14,"cell-free assay, competition with immobilised ligand",1 µM,remaining binding,100%
Cc1ccc(C(=O)Nc2ccc(CN3CCN(C)CC3)c(C(F)(F)F)c2)cc1C#Cc1cnc2cccnn12,MAPK14,"enzyme activity, inhibitor",23.5 nM,remaining activity,29%
Cc1ccc(NC(=O)c2ccc(C)c(C(F)(F)F)c2)cc1C#Cc1nn(C2CCC(O)CC2)c2ncnc(N)c12 (stereo not shown),MAPK14,cell-free assay,10 µM,remaining signal,3%
Cc1cc(-n2nc(Cc3cc(F)cc(C(F)(F)F)c3)nc2C)ccc1C(N)=O,MAPK14,"cell-free assay, competition with immobilised ligand",1 µM,remaining binding,95%
CC(C)(O)[C@H]1CC[C@H](Nc2ccc3ncc(-c4cccc(C(F)(F)F)c4)n3n2)CC1,MAPK14,"enzyme activity, inhibitor",1 µM,remaining activity,86.4%
O=C(Nc1cnn(-c2csc(C(=O)NC3COC3)c2)c1)Nc1ccccc1Cl,MAPK14,"enzyme activity, inhibitor",5 µM,remaining activity,142%
N#CC1(c2ccccn2)CCN(Cc2cc(C(=O)N3CCCC3)c(=O)n3ccccc23)CC1,MAPK14,"cell-free assay, competition with immobilised ligand",1 µM,remaining binding,86%
CN(C)C1CCN(CC#Cc2nn(C3CCCC3)c3nc(NCc4ccccc4)ncc23)C1 (stereo not shown),MAPK14,"enzyme activity, inhibitor, FRET",0.1 µM,inhibition,8%
CSc1cccnc1N1CCN(Cc2nc3ccccc3[nH]2)CC1,MAPK14,"cell-free assay, competition with immobilised ligand",1 µM,remaining binding,100%
O=C(Nc1cnn(-c2csc(C(=O)NC3COC3)c2)c1)Nc1c(F)cccc1Cl,MAPK14,"enzyme activity, inhibitor",5 µM,remaining activity,105%
CC(C)(C)C(=O)c1sc(NC2CCCCC2)nc1N,MAPK14,"enzyme activity, inhibitor",10 µM,remaining activity,102%
O=C(N[C@H]1CCCCC/C=C\C2C[C@@]2(C(=O)O)NC(=O)[C@@H]2C[C@@H](Oc3ccncc3)CN2C1=O)OC1CCCC1 (stereo partly shown),MAPK14,"binding, competition with immobilised ligand",1 µM,remaining binding,94%
Cc1cc(NC(=O)c2cccc3cc(-c4cccc5[nH]nc(N)c45)ccc23)ccc1F,MAPK14,"enzyme activity, inhibitor",0.1 µM,activity vs control,85%
Oc1ccc(-c2nc(-c3ccncc3)c(-c3ccc(F)cc3)[nH]2)cc1,MAPK14,cell-free assay,0.5 µM,remaining signal,7.42%
Cc1c(C(=O)O)cc(-c2ccc(C3CCNCC3)cc2)c2ccc(-c3ccc(C(F)(F)F)cc3)cc12,MAPK14,"binding, competition with immobilised ligand",1 µM,remaining binding,100%
COc1cc(Nc2cnc(C#N)c(O[C@H](C)CN(C)C)n2)ncc1-c1cnn(C)c1,MAPK14,"enzyme activity, inhibitor, radiometric",1 µM,remaining activity,102%
N#CCCc1ccc2c(c1)-c1[nH]c3ccc([N+](=O)[O-])cc3c1CC(=O)N2,MAPK14,cell-free assay,0.5 µM,remaining signal,91.8%
Cc1ccc(Nc2nccc(N(C)c3ccc4c(C)n(C)nc4c3)n2)cc1S(N)(=O)=O,MAPK14 T106M,"enzyme activity, inhibitor",0.3 µM,inhibition,4%
CC(C)(C)c1nc(-c2cccc(NS(=O)(=O)c3c(F)cccc3F)c2F)c(-c2ccnc(N)n2)s1,MAPK14,"enzyme activity, inhibitor, radiometric",1 µM,remaining activity,111%
Cc1cnc(NC2CCOCC2)nc1-n1cnc(C(=O)NC(CN)c2cc(F)cc(Cl)c2)c1 (stereo not shown),MAPK14,"enzyme activity, inhibitor, radiometric",1 µM,remaining activity,77%
FC(F)c1nc2ccccc2n1-c1nc(N2CCOCC2)nc(N2CCOCC2)n1,MAPK14,"enzyme activity, inhibitor",10 µM,remaining activity,89%
CC1=C(C#N)[C@@H](c2ccc3[nH]nc(C)c3c2)C(C#N)=C(c2ccc(Cl)cc2)N1,MAPK14,"cell-free assay, competition with immobilised ligand",1 µM,remaining binding,100%
CNC(=O)c1cc(Oc2ccc(NC(=O)Nc3ccc(Cl)c(C(F)(F)F)c3)cc2)ccn1,MAPK14,"enzyme activity, inhibitor",10 µM,inhibition,84%
CSc1nc(-c2ccnc(N[C@@H](C)c3ccccc3)c2)c(-c2ccc(F)cc2)[nH]1 (racemic),MAPK14,cell-free assay,0.5 µM,remaining signal,7.64%
CCN(CC)CCNC(=O)c1c(C)[nH]c(/C=C2\C(=O)Nc3ccc(F)cc32)c1C,MAPK14 T106M,"enzyme activity, inhibitor",0.3 µM,inhibition,5%
O=C1NC(=O)c2cc(Nc3ccc(F)cc3)c(Nc3ccc(F)cc3)cc21,MAPK14,cell-free assay,0.5 µM,remaining signal,88.3%
Cc1nc(Cc2cccc(C(F)(F)F)c2)sc1-c1ccc(C(N)=O)nc1,MAPK14,"cell-free assay, competition with immobilised ligand",1 µM,remaining binding,100%
c1nc2c(Nc3ccc4c(c3)OCCO4)nc(Nc3ccc4c(c3)OCCO4)nc2[nH]1,MAPK14,"enzyme activity, inhibitor",10 µM,activity vs control,90%
